What was measured:
SF-268 = assay: Growth inhibition of human SF268 cells after 48 hrs by SRB assay; assay type: functional; conditions: SF-268, 48 h
Outline: (§1)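 NCI 60-cell-line screen. Cells grown in RPMI1640 with 5% fetal calf serum and 2 mM L-glutamine, with inoculum density set by cell line. Preincubated 24 h, then given compound in DMSO at 10^-4 to 10^-8 M (five 10-fold steps) for 48 h continuous exposure. Growth measured by SRB protein assay. GI50, TGI and LC50 reported as –log molar.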

DU-145 = assay: Growth inhibition of human DU145 cells after 48 hrs by SRB assay; assay type: functional; conditions: DU-145, 48 h; outline: as §1
CAKI-1 = assay: Growth inhibition of human Caki1 cells after 48 hrs by SRB assay; assay type: functional; conditions: CAKI-1, 48 h; outline: as §1
HCT-15 = assay: Growth inhibition of human HCT15 cells after 48 hrs by SRB assay; assay type: functional; conditions: HCT-15, 48 h; outline: as §1
RXF 393 = assay: Growth inhibition of human RXF393 cells after 48 hrs by SRB assay; assay type: functional; conditions: RXF 393, 48 h; outline: as §1
U-251 = assay: Growth inhibition of human U251 cells after 48 hrs by SRB assay; assay type: functional; conditions: U-251, 48 h; outline: as §1
786-0 = assay: Growth inhibition of human 786-0 cells after 48 hrs by SRB assay; assay type: functional; conditions: 786-0, 48 h; outline: as §1
UACC-62 = assay: Growth inhibition of human UACC62 cells after 48 hrs by SRB assay; assay type: functional; conditions: UACC-62, 48 h; outline: as §1
SK-OV-3 = assay: Growth inhibition of human SKOV3 cells after 48 hrs by SRB assay; assay type: functional; conditions: SK-OV-3, 48 h; outline: as §1
NCI-H460 [1] = assay: Growth inhibition of human NCI-H460 cells after 48 hrs by SRB assay; assay type: functional; conditions: NCI-H460, 48 h; outline: as §1
OVCAR-8 = assay: Growth inhibition of human OVCAR8 cells after 48 hrs by SRB assay; assay type: functional; conditions: OVCAR-8, 48 h; outline: as §1
SW-620 = assay: Growth inhibition of human SW620 cells after 48 hrs by SRB assay; assay type: functional; conditions: SW-620, 48 h; outline: as §1
CCRF-CEM = assay: Growth inhibition of human CCRF-CEM cells after 48 hrs by SRB assay; assay type: functional; outline: as §1
NCI-H322M = assay: Growth inhibition of human NCI-H322M cells after 48 hrs by SRB assay; assay type: functional; outline: as §1
A498 = assay: Growth inhibition of human A498 cells after 48 hrs by SRB assay; assay type: functional; conditions: A498, 48 h; outline: as §1
TK-10 = assay: Growth inhibition of human TK10 cells after 48 hrs by SRB assay; assay type: functional; conditions: TK-10, 48 h; outline: as §1
K562 = assay: Growth inhibition of human K562 cells after 48 hrs by SRB assay; assay type: functional; conditions: K562, 48 h; outline: as §1
HCC 2998 = assay: Growth inhibition of human HCC2998 cells after 48 hrs by SRB assay; assay type: functional; conditions: HCC 2998, 48 h; outline: as §1
SF-539 = assay: Growth inhibition of human SF539 cells after 48 hrs by SRB assay; assay type: functional; conditions: SF-539, 48 h; outline: as §1
MOLT-4 = assay: Growth inhibition of human MOLT4 cells after 48 hrs by SRB assay; assay type: functional; conditions: MOLT-4, 48 h; outline: as §1
M14 = assay: Growth inhibition of human M14 cells after 48 hrs by SRB assay; assay type: functional; conditions: M14, 48 h; outline: as §1
T47D = assay: Growth inhibition of human T47D cells after 48 hrs by SRB assay; assay type: functional; outline: as §1
OVCAR-4 = assay: Growth inhibition of human OVCAR4 cells after 48 hrs by SRB assay; assay type: functional; conditions: OVCAR-4, 48 h; outline: as §1
KM12 = assay: Growth inhibition of human KM12 cells after 48 hrs by SRB assay; assay type: functional; conditions: KM12, 48 h; outline: as §1
BT-549 = assay: Growth inhibition of human BT549 cells after 48 hrs by SRB assay; assay type: functional; conditions: BT-549, 48 h; outline: as §1
HCT-116 = assay: Growth inhibition of human HCT116 cells after 48 hrs by SRB assay; assay type: functional; conditions: HCT-116, 48 h; outline: as §1
MDA-MB-468 = assay: Growth inhibition of human MDA-MB-468 cells after 48 hrs by SRB assay; assay type: functional; conditions: MDA-MB-468, 48 h; outline: as §1
OVCAR-3 = assay: Growth inhibition of human OVCAR-3 cells after 48 hrs by SRB assay; assay type: functional; conditions: OVCAR-3, 48 h; outline: as §1
NCI-H522 = assay: Growth inhibition of human NCI-H522 cells after 48 hrs by SRB assay; assay type: functional; conditions: NCI-H522, 48 h; outline: as §1
NCI-H460 [2] = assay: Cytotoxicity against human NCI-H460 cells after 72 hrs by SRB assay; assay type: functional, cell-based; conditions: NCI-H460, 72 h
Outline: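 NCI-H460 (ATCC) cells seeded in 96-well plates in growth medium. Scalar drug concentrations added 24 h after plating, then 72 h exposure. Surviving cells stained with sulforhodamine B, OD read at 570 nm. IC50 (50% growth inhibition) fitted from dose–response curves. Mean ± SE of at least three independent experiments.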

SK-MEL-2 = assay: Growth inhibition of human SK-MEL-2 cells after 48 hrs by SRB assay; assay type: functional; conditions: SK-MEL-2, 48 h; outline: as §1
NCI/ADR-RES = assay: Growth inhibition of human NCI/ADR-RES cells after 48 hrs by SRB assay; assay type: functional; outline: as §1
SK-MEL-5 = assay: Growth inhibition of human SK-MEL-5 cells after 48 hrs by SRB assay; assay type: functional; conditions: SK-MEL-5, 48 h; outline: as §1
HOP-62 = assay: Growth inhibition of human HOP62 cells after 48 hrs by SRB assay; assay type: functional; conditions: HOP-62, 48 h; outline: as §1
[3] = Growth inhibition of human […] cells after 48 hrs by SRB assay; assay type: functional; outline: as §1
PC-3 = assay: Growth inhibition of human PC3 cells after 48 hrs by SRB assay; assay type: functional; conditions: PC-3, 48 h; outline: as §1
MDA-MB-435 = assay: Growth inhibition of human MDA-MB-435 cells after 48 hrs by SRB assay; assay type: functional; conditions: MDA-MB-435, 48 h; outline: as §1

COc1cc(C2CC(c3cccc(O)c3)=NN2C(C)=O)cc(OC)c1OC (configuration not stated)
GI50 (SF-268): 7.94 µM | TGI (SF-268; read-out: pTGI (converted)): > 100 µM | GI50 (DU-145): 3.16 µM | GI50 (CAKI-1): 2.51 µM | TGI (CAKI-1; read-out: pTGI (converted)): > 100 µM | GI50 (HCT-15): 0.794 µM | TGI (HCT-15; read-out: pTGI (converted)): > 100 µM | GI50 (RXF 393): 3.98 µM | TGI (RXF 393; read-out: pTGI (converted)): > 100 µM | GI50 (U-251): 2.51 µM | TGI (U-251; read-out: pTGI (converted)): > 100 µM | GI50 (786-0): 1.26 µM | TGI (786-0; read-out: pTGI (converted)): 3.98 µM | GI50 (UACC-62): 2.51 µM | TGI (UACC-62; read-out: pTGI (converted)): > 100 µM | GI50 (SK-OV-3): 2.51 µM | TGI (SK-OV-3; read-out: pTGI (converted)): > 100 µM | GI50 (NCI-H460 [1]): 2 µM | TGI (NCI-H460 [1]; read-out: pTGI (converted)): 10 µM | GI50 (OVCAR-8): 5.01 µM | TGI (OVCAR-8; read-out: pTGI (converted)): > 100 µM | GI50 (SW-620): 0.794 µM | TGI (SW-620; read-out: pTGI (converted)): > 100 µM | GI50 (CCRF-CEM): 1 µM | TGI (CCRF-CEM; read-out: pTGI (converted)): 5.01 µM | GI50 (NCI-H322M): 3.98 µM | TGI (NCI-H322M; read-out: pTGI (converted)): > 100 µM | GI50 (A498): 2.51 µM | TGI (A498; read-out: pTGI (converted)): 10 µM | GI50 (TK-10): 7.94 µM | TGI (TK-10; read-out: pTGI (converted)): > 100 µM | GI50 (K562): 0.631 µM | TGI (K562; read-out: pTGI (converted)): 63.1 µM | GI50 (HCC 2998): 2 µM | TGI (HCC 2998; read-out: pTGI (converted)): 15.8 µM | GI50 (SF-539): 2 µM | TGI (SF-539; read-out: pTGI (converted)): 6.31 µM | GI50 (MOLT-4): 5.01 µM | TGI (MOLT-4; read-out: pTGI (converted)): > 100 µM | GI50 (M14): 0.794 µM | TGI (M14; read-out: pTGI (converted)): > 100 µM | GI50 (T47D): 3.16 µM | TGI (T47D; read-out: pTGI (converted)): > 100 µM | GI50 (OVCAR-4): 6.31 µM | TGI (OVCAR-4; read-out: pTGI (converted)): > 100 µM | GI50 (KM12): 1 µM | TGI (KM12; read-out: pTGI (converted)): > 100 µM | GI50 (BT-549): 5.01 µM | TGI (BT-549; read-out: pTGI (converted)): > 100 µM | GI50 (HCT-116): 2.51 µM | TGI (HCT-116; read-out: pTGI (converted)): > 100 µM | GI50 (MDA-MB-468): 0.501 µM | TGI (MDA-MB-468; read-out: pTGI (converted)): 10 µM | GI50 (OVCAR-3): 1.26 µM | TGI (OVCAR-3; read-out: pTGI (converted)): 3.98 µM | GI50 (NCI-H522): 1.58 µM | TGI (NCI-H522; read-out: pTGI (converted)): 39.8 µM | IC50 (NCI-H460 [2]): 2.3 µM | GI50 (SK-MEL-2): 6.31 µM | TGI (SK-MEL-2; read-out: pTGI (converted)): > 100 µM | GI50 (NCI/ADR-RES): 1.26 µM | TGI (NCI/ADR-RES; read-out: pTGI (converted)): 3.98 µM | GI50 (SK-MEL-5): 0.631 µM | TGI (SK-MEL-5; read-out: pTGI (converted)): 5.01 µM | GI50 (HOP-62): 0.126 µM | TGI (HOP-62; read-out: pTGI (converted)): 2 µM | GI50 [3]: 1 µM | TGI ([3]; read-out: pTGI (converted)): 5.01 µM | GI50 (PC-3): 2 µM | TGI (PC-3; read-out: pTGI (converted)): > 100 µM | GI50 (MDA-MB-435): 0.251 µM | TGI (MDA-MB-435; read-out: pTGI (converted)): 0.794 µM
